Published values gathered from unrelated publications.
Compare with care: the assays were run in different laboratories.
Matrix: plasma
Route: oral

Cn1cc(-c2ccc(S(=O)(=O)[C@@H]3C[C@@H](C(=O)NC4(C#N)CC4)N(C(=O)C4(C(F)(F)F)CC4)C3)c(C(F)(F)F)c2)cn1 gave an AUC(0-inf) of 229 ng·h/mL (human; 3 mg; single dose, fasted, healthy volunteers).
With CC(C)n1cc(C#N)c2cc(-n3cc(C(=O)O)cn3)ccc21 the AUC(0-inf) was 5190 ng·h/mL (human; 25 mg; single dose, fasted, healthy volunteers).
COc1ccc([C@@H]2CN(C(=O)[C@@H](O)CO)C[C@@]2(C)[C@@H](C)O)cc1OC1CN(c2ccc(C)cn2)C1 has an AUC(0-inf) of 9000 ng·h/mL (human; 40 mg; single dose, healthy volunteers).
CC(C)(O)c1ccccc1-c1ccc2[nH]c(/C=C/c3ccc(C(F)(F)F)cc3)nc2c1 has an AUC(0-inf) of 2110 ng·h/mL (male human; 10 mg; single dose, fasted).
CCc1nc2c(C)cc(N3CCN(CC(=O)N4CC(O)C4)CC3)cn2c1N(C)c1nc(-c2ccc(F)cc2)c(C#N)s1 gave an AUC(0-inf) of 16400 ng·h/mL (human; 300 mg; fed, healthy volunteers).
For O=C(Nc1c(Cl)cncc1Cl)c1ccc(OC(F)F)c(OCC2CC2)c1, the AUC(0-inf) was 33.8 ng·h/mL (human; 0.25 mg; single dose, fasted).
CO[C@H]1CC[C@H](N2C(=O)CNc3ncc(-c4ccc(C(C)(C)O)nc4)nc32)CC1 gave an AUC(0-inf) of 1690 ng·h/mL (human; 45 mg; patients).
For C[C@@]1(c2cc(NC(=O)c3ccc(C#N)cn3)ccc2F)C=CSC(N)=N1, the AUC(0-inf) was 14500 ng·h/mL (human; 150 mg; single dose).
CC(C)(Sc1ccncc1-c1ccc(C#N)c2ccccc12)C(=O)O has an AUC(0-inf) of 415 ng·h/mL (male human; 20 mg; single dose, fed, healthy volunteers).
